Sampled rows, rich in hits. Any-hit rate of the full collection: about 1.3%.
ANO1 activ – activates or potentiates the mouse TMEM16A chloride channel; Q8BHY3; HEK293 TMEM16A/YFP-H148Q/I152L, iodide quench fluorescence; hits give low values; B-score at 10 µM; hit rate 0.3% among 340,000;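 active = fluorescence-ratio B-score plate-corrected deviation score at least 3 library SD below zero, with starting fluorescence score within 5 deviations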;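 note: channel opened by trigger with iodide after compound preincubation; score built on the fluorescence ratio of max minus min over baseline; more negative score means more quench and so TMEM16A activation or potentiation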
MT1-MMP act inh – inhibitors of human MT1-MMP activation | AID 651647 | HT1080 RFP-PRO-GFP cells, GFP/RFP ratio fluorescence, overnight; percent of plate control window, DMSO zero | GFP/RFP ratio change, % at 20 µM | hit rate 0.061% among 360,000;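 active = GFP/RFP ratio change of at least 30% with cell ATP level not reduced by more than half and red fluorescence within 50% of control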
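Assay system: HT1080 RFP-PRO-GFP cells. Benchmarks: DMSO vehicle wells and RFP-L50D-GFP reporter cell wells. Times: overnight cell settling, then overnight compound exposure, 37 °C, 5% CO2. Compound: 20 µM single dose, 1% DMSO. Read-out basis: GFP/RFP fluorescence ratio.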
DAGLB inh – diacylglycerol lipase beta (human) inhibition | HEK293T DAGLB membrane lysate, EnzChek fluorogenic substrate | inhibition, % at 5.17 µM | hit rate 0.059% among 340,000 | Q8NCG7; in the data active = inhibition above about 34%;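 note: 0% = enzyme with vehicle and 100% = wells lacking enzyme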
TMEM16A inh – blocks the mouse calcium-activated chloride channel TMEM16A; Q8BHY3; HEK293 TMEM16A/YFP iodide influx fluorescence, ionomycin; normalized B-score (activity score, 25-100; higher = stronger inhibition) at 10 µM; hit rate 1.2% among 310,000; AID 588511;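 active = ratio plate-corrected score three or more library SD toward inhibition, starting fluorescence score within five deviations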;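 note: score derived from kinetic fluorescence span divided by baseline fluorescence per well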
TMEM16A reconf – TMEM16A (mouse) chloride channel inhibition, re-confirmation; shares compounds with TMEM16A inh; HEK293 TMEM16A/YFP-H148Q, iodide quench fluorescence; ionomycin added to raise cell calcium; inhibition, % at 10 µM; hit rate 39% among 2,300; AID 652189;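 active = mean duplicate percent inhibition, scaled so buffer wells are 0 and the reference blocker 100, over three buffer SD above buffer mean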
TMEM16A Ca cntr – counter-screen for TMEM16A inhibitors: effect on calcium mobilization | TMEM16A/YFP HEK293, Fluo4 calcium mobilization | hit rate 2% among 2,300 | calcium response (% of ionomycin), % at 10 µM | shares compounds with TMEM16A inh;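 active = duplicate-averaged calcium signal over 20% of the ionomycin maximum, relative to buffer baseline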;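 note: each well's signal is peak minus trough fluorescence divided by its pre-addition baseline; 0% = buffer wells and 100% = ionomycin wells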
YFP-HEK293 quench – counter-screen for TMEM16A inhibitors: effect in parental YFP-HEK293 cells; shares compounds with TMEM16A inh; iodide YFP quench, ionomycin; YFP ratio F(max-min)/F0 at 10 µM; 2,300 tested, under 10 active; AID 652233;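 active = yellow fluorescent protein signal ratio exceeding the buffer control mean by over 5 SD of those controls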;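 note: ratio is mean of duplicate wells from kinetic YFP trace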
ClC-1 inh – blocks the rat ClC-1 voltage-dependent chloride channel. ratio percent, % at 10 µM. shares compounds with TMEM16A inh. AID 652236. CHO ClC-1-YFP, iodide influx fluorescence quench; iodide control reads 0, buffer control 100. 2,300 tested, under 10 active;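 active = duplicate-mean ratio percent above the mean of iodide-only control wells, which defines zero, plus 5 of their SD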;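 note: higher percent means stronger block of ClC-1 iodide influx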
Target sequence (P35524 whole entry, looked up): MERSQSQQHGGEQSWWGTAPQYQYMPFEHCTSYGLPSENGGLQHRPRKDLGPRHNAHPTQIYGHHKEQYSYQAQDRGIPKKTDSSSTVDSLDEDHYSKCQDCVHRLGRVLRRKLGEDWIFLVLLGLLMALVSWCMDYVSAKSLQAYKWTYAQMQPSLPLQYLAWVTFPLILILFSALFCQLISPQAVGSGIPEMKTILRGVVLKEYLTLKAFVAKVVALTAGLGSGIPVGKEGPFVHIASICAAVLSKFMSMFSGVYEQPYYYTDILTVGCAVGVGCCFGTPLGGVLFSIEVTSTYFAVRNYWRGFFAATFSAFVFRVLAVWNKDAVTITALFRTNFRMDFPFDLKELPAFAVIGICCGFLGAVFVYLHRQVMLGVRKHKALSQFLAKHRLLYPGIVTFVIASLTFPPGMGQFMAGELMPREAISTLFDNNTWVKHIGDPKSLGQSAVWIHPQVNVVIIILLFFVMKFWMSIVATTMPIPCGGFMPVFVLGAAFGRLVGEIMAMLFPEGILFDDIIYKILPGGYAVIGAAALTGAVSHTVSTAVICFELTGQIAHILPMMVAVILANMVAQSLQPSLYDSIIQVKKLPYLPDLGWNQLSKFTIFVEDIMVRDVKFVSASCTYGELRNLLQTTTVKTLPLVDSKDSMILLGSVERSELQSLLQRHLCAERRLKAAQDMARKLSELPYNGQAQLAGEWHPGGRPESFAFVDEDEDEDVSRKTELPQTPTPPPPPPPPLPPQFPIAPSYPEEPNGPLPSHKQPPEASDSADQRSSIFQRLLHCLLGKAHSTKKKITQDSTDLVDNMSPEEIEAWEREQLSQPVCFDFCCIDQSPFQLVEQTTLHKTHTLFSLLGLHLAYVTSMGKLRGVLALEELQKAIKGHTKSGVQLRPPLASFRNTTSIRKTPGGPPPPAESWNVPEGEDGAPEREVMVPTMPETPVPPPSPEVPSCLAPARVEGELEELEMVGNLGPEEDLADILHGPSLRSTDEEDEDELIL
An asterisk follows results filed as active.

How did CCc1ccc(C(=O)Nc2ccc(OC)c(S(=O)(=O)N3CCOCC3)c2)cc1 do in these assays?
ANO1 activ: inactive; MT1-MMP act inh: 10; DAGLB inh: -1; TMEM16A inh: 100*; TMEM16A reconf: inactive; TMEM16A Ca cntr: inactive; YFP-HEK293 quench: -0.98; ClC-1 inh: -9

What do the screens show for `COc1ccc(NC(=O)NC23CC4(C)CC(C)(CC(C)(C4)C2)C3)cc1OC`?
ANO1 activ: inactive; MT1-MMP act inh: -12; DAGLB inh: 0; TMEM16A inh: 25*; TMEM16A reconf: inactive; TMEM16A Ca cntr: inactive; YFP-HEK293 quench: -1.3; ClC-1 inh: 3

What do the screens show for `O=[N+]([O-])c1ccccc1OCCCn1cnc2ccccc21`?
ANO1 activ: inactive; MT1-MMP act inh: 3; DAGLB inh: 0

Results for CC(C)c1ccc(OCC(=O)Nc2ccncc2)cc1 ?
ANO1 activ: inactive; MT1-MMP act inh: 4; DAGLB inh: -1; TMEM16A inh: 25*; TMEM16A reconf: inactive; TMEM16A Ca cntr: inactive; YFP-HEK293 quench: -0.97; ClC-1 inh: -12

How did O=C(CCC(=O)Nc1cccc(C(F)(F)F)c1)NCC1CCCO1 (stereo not given) do in these assays?
ANO1 activ: inactive; MT1-MMP act inh: -3; DAGLB inh: -1; TMEM16A inh: inactive

What do the screens show for `CN(CC(CC(=O)Nc1nncs1)c1ccccc1)S(=O)(=O)c1ccccc1` (stereo not given)?
ANO1 activ: inactive; MT1-MMP act inh: -4; DAGLB inh: 3; TMEM16A inh: inactive

How did CC1(C)CC[C@]2(C(=O)O[C@@H]3O[C@H](CO)[C@@H](O)[C@H](O)[C@H]3O)CC[C@]3(C)C(=CCC4[C@@]5(C)CC[C@H](O[C@@H]6O[C@H](C(=O)O)[C@@H](O[C@H]7OC[C@@H](O)[C@@H](O)[C@@H]7O)[C@H](O)[C@H]6O)C(C)(C)C5CC[C@]43C)[C@@H]2C1 (stereo not given in full) do in these assays?
ANO1 activ: inactive; MT1-MMP act inh: -1; DAGLB inh: 2

What do the screens show for `Cn1nc(C(F)(F)F)c(/C=N/OC(=O)c2ccccc2)c1Sc1ccc(Cl)cc1`?
ANO1 activ: inactive; MT1-MMP act inh: -18; DAGLB inh: -19; TMEM16A inh: 25*; TMEM16A reconf: inactive; TMEM16A Ca cntr: inactive; YFP-HEK293 quench: -1.1; ClC-1 inh: -8

What do the screens show for `CC1(C(=O)NS(=O)(=O)c2cccc(Cl)c2)CCN1C(=O)c1ccccc1CCc1ccccc1` (stereo not given)?
MT1-MMP act inh: 5

How did N#C/C(=N\Nc1ccc(F)cc1)C(=O)C1CC1 do in these assays?
ANO1 activ: inactive; MT1-MMP act inh: 0; TMEM16A inh: 25*; TMEM16A reconf: 26%*; TMEM16A Ca cntr: inactive; YFP-HEK293 quench: -0.82; ClC-1 inh: -14

How did O=C(NCCCCCCNC(=O)OCc1ccccc1)OCc1ccccc1 do in these assays?
ANO1 activ: inactive; MT1-MMP act inh: -5; DAGLB inh: 1

Results for O=C(Nc1ccc(C(=O)N2CCOCC2)cc1)c1ccccc1Cl ?
MT1-MMP act inh: 3; DAGLB inh: 1

How did COC1=C/C(=C/c2c(N)n3cc(C)sc3nc2=O)C=CC1=O do in these assays?
ANO1 activ: inactive; MT1-MMP act inh: -5; DAGLB inh: 2; TMEM16A inh: inactive

What do the screens show for `Cc1ccc(NC(=O)CSc2nnc(-c3ccccc3Br)o2)cc1C`?
ANO1 activ: inactive; MT1-MMP act inh: 2; DAGLB inh: -19; TMEM16A inh: inactive

Results for Clc1nssc1=Nc1ccccc1 ?
ANO1 activ: inactive; MT1-MMP act inh: 1; DAGLB inh: -1

What do the screens show for `Cc1nn(-c2ccccc2)nc1C(=O)Nc1nnc(C(F)(F)F)s1`?
ANO1 activ: inactive; MT1-MMP act inh: -2; DAGLB inh: 3; TMEM16A inh: 100*; TMEM16A reconf: 28%*; TMEM16A Ca cntr: inactive; YFP-HEK293 quench: -0.73; ClC-1 inh: -9

How did CC(C)(O)C#Cc1ccc(N2C(c3ccsc3)=Cc3ccc(F)cc3C2c2c[nH]c3ccccc23)cc1 (stereo not given) do in these assays?
MT1-MMP act inh: -14

How did Cc1ccc(S(=O)(=O)N2CCC[C@H]2C(=O)NC2CCCCC2)cc1 do in these assays?
ANO1 activ: inactive; MT1-MMP act inh: 3; DAGLB inh: 2

Results for CCc1nc2c(OCCn3cccc3)cccn2c1N(C)C(=O)c1ccco1 ?
MT1-MMP act inh: -3

Results for Cc1cccc(C(=O)OCC(=O)Nc2ccc(N3CCCCC3)cc2)c1O ?
ANO1 activ: inactive; MT1-MMP act inh: 6; DAGLB inh: -2; TMEM16A inh: inactive; TMEM16A reconf: inactive; TMEM16A Ca cntr: inactive; YFP-HEK293 quench: -1.2; ClC-1 inh: -16

How did CCCOC(=O)c1ccc(-c2c(C)noc2-c2ccc(OC)cc2O)o1 do in these assays?
ANO1 activ: inactive; MT1-MMP act inh: -7; DAGLB inh: -6; TMEM16A inh: 100*; TMEM16A reconf: inactive; TMEM16A Ca cntr: inactive; YFP-HEK293 quench: -1.2; ClC-1 inh: -20

What do the screens show for `CC1=CC(C)(C)N(S(=O)(=O)c2ccc(C)cc2)c2ccccc21`?
ANO1 activ: inactive; MT1-MMP act inh: 8; DAGLB inh: -13; TMEM16A inh: 100*; TMEM16A reconf: inactive; TMEM16A Ca cntr: inactive; YFP-HEK293 quench: -0.94; ClC-1 inh: -16

Results for Cc1ccc(SCc2ccc(C(=O)N3CCCCC3)cc2)cc1 ?
ANO1 activ: inactive; MT1-MMP act inh: -6; DAGLB inh: -7; TMEM16A inh: 100*; TMEM16A reconf: inactive; TMEM16A Ca cntr: inactive; YFP-HEK293 quench: -1.1; ClC-1 inh: -6

How did O=C(COc1c(Cl)cccc1Cl)Nc1ccccc1N1CCCC1 do in these assays?
ANO1 activ: inactive; MT1-MMP act inh: -1; DAGLB inh: -7; TMEM16A inh: 25*; TMEM16A reconf: inactive; TMEM16A Ca cntr: inactive; YFP-HEK293 quench: -1.3; ClC-1 inh: -16

Results for CN1/C(=C\C(=O)COc2ccc3c(c2)OCO3)C(C)(C)c2ccccc21 ?
ANO1 activ: inactive; MT1-MMP act inh: 5; DAGLB inh: -8; TMEM16A inh: inactive; TMEM16A reconf: inactive; TMEM16A Ca cntr: inactive; YFP-HEK293 quench: -0.73; ClC-1 inh: 4
